Experimental data published in ChEMBL document CHEMBL1255499, “Recombinant phenotyping of cytomegalovirus UL97 kinase sequence variants for ganciclovir resistance” (Antimicrob Agents Chemother, 2010).

What was measured:
Human betaherpesvirus 5 [1] = assay: Antiviral activity against Human cytomegalovirus T3243 expressing UL97 kinase T659I mutant gene infected in human foreskin fibroblast measured 6 days post infection by SEAP reporter gene assay; assay type: functional, organism-based; conditions: Human betaherpesvirus 5, T3243, 144 h
Procedure, shortened: (§1)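 Ganciclovir SEAP yield reduction. Confluent HFF (2 × 10⁵ cells/well) infected with cell-free virus stock at MOI 0.02. Inoculum removed after 1.5 h and replaced with medium containing serial 2-fold GCV dilutions, top concentration 4 to 32 μM. Supernatant SEAP read by chemiluminescent substrate at day 6. EC₅₀ is the concentration giving 50% SEAP reduction; mean and SD of ≥7 determinations over ≥4 setup dates.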

Human betaherpesvirus 5 [2] = assay: Antiviral activity against Human cytomegalovirus T3239 expressing UL97 kinase V665I mutant gene infected in human foreskin fibroblast measured 6 days post infection by SEAP reporter gene assay; conditions: Human betaherpesvirus 5, T3239, 144 h
Human betaherpesvirus 5 [3] = assay: Antiviral activity against Human cytomegalovirus T3130 expressing UL97 kinase V665I mutant gene infected in human foreskin fibroblast measured 6 days post infection by SEAP reporter gene assay; conditions: Human betaherpesvirus 5, T3130, 144 h
Human betaherpesvirus 5 [4] = assay: Antiviral activity against Human cytomegalovirus T3264 expressing UL97 kinase G623S mutant gene infected in human foreskin fibroblast measured 6 days post infection by SEAP reporter gene assay; assay type: functional, organism-based; conditions: Human betaherpesvirus 5, T3264, 144 h; procedure, shortened: as §1
Human betaherpesvirus 5 [5] = assay: Antiviral activity against Human cytomegalovirus T3329 expressing UL97 kinase C603W mutant gene infected in human foreskin fibroblast measured 6 days post infection by SEAP reporter gene assay; conditions: Human betaherpesvirus 5, T3329, 144 h
Human betaherpesvirus 5 [6] = assay: Antiviral activity against Human cytomegalovirus T3327 expressing UL97 kinase C603S mutant gene infected in human foreskin fibroblast measured 6 days post infection by SEAP reporter gene assay; assay type: functional, organism-based; conditions: Human betaherpesvirus 5, T3327, 144 h
Procedure, shortened: (§2)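 Confluent HFF (2 × 10⁵ cells/well) infected with cell-free recombinant AD169-derived SEAP-reporter CMV at MOI 0.02 for 1.5 h. Inoculum then replaced with medium holding serial 2-fold ganciclovir dilutions, top concentration 4 to 32 μM. Supernatant SEAP read by chemiluminescent substrate at day 6. EC₅₀ is the concentration giving 50% SEAP reduction, reported as mean and SD of ≥7 determinations over ≥4 setup dates.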

Human betaherpesvirus 5 [7] = assay: Antiviral activity against Human cytomegalovirus T3331 expressing UL97 kinase C603R mutant gene infected in human foreskin fibroblast measured 6 days post infection by SEAP reporter gene assay; assay type: functional, organism-based; conditions: Human betaherpesvirus 5, T3331, 144 h; procedure, shortened: as §2
Human betaherpesvirus 5 [8] = assay: Antiviral activity against Human cytomegalovirus T3041 expressing UL97 kinase L600I mutant gene infected in human foreskin fibroblast measured 6 days post infection by SEAP reporter gene assay; assay type: functional, organism-based; conditions: Human betaherpesvirus 5, T3041, 144 h; procedure, shortened: as §2
Human betaherpesvirus 5 [9] = assay: Antiviral activity against Human cytomegalovirus T3146 expressing UL97 kinase K599R mutant gene infected in human foreskin fibroblast measured 6 days post infection by SEAP reporter gene assay; conditions: Human betaherpesvirus 5, T3146, 144 h
Human betaherpesvirus 5 [10] = assay: Antiviral activity against Human cytomegalovirus T3253 expressing UL97 kinase K599R mutant gene infected in human foreskin fibroblast measured 6 days post infection by SEAP reporter gene assay; conditions: Human betaherpesvirus 5, T3253, 144 h
Human betaherpesvirus 5 [11] = assay: Antiviral activity against Human cytomegalovirus T3252 expressing UL97 kinase A594V mutant gene infected in human foreskin fibroblast measured 6 days post infection by SEAP reporter gene assay; assay type: functional, organism-based; conditions: Human betaherpesvirus 5, T3252, 144 h; procedure, shortened: as §2
Human betaherpesvirus 5 [12] = assay: Antiviral activity against Human cytomegalovirus T2255 expressing UL97 kinase A594V mutant gene infected in human foreskin fibroblast measured 6 days post infection by SEAP reporter gene assay; assay type: functional, organism-based; conditions: Human betaherpesvirus 5, T2255, 144 h; procedure, shortened: as §2
Human betaherpesvirus 5 [13] = assay: Antiviral activity against Human cytomegalovirus T3258 expressing UL97 kinase A594E mutant gene infected in human foreskin fibroblast measured 6 days post infection by SEAP reporter gene assay; conditions: Human betaherpesvirus 5, T3258, 144 h
Human betaherpesvirus 5 [14] = assay: Antiviral activity against Human cytomegalovirus T3259 expressing UL97 kinase C592G mutant gene infected in human foreskin fibroblast measured 6 days post infection by SEAP reporter gene assay; assay type: functional, organism-based; conditions: Human betaherpesvirus 5, T3259, 144 h; procedure, shortened: as §1
Human betaherpesvirus 5 [15] = assay: Antiviral activity against Human cytomegalovirus T2258 expressing UL97 kinase C592G mutant gene infected in human foreskin fibroblast measured 6 days post infection by SEAP reporter gene assay; assay type: functional, organism-based; conditions: Human betaherpesvirus 5, T2258, 144 h; procedure, shortened: as §2
Human betaherpesvirus 5 [16] = assay: Antiviral activity against Human cytomegalovirus T3244 expressing UL97 kinase A588V mutant gene infected in human foreskin fibroblast measured 6 days post infection by SEAP reporter gene assay; conditions: Human betaherpesvirus 5, T3244, 144 h
Human betaherpesvirus 5 [17] = assay: Antiviral activity against Human cytomegalovirus T3216 expressing UL97 kinase A588V mutant gene infected in human foreskin fibroblast measured 6 days post infection by SEAP reporter gene assay; conditions: Human betaherpesvirus 5, T3216, 144 h
Human betaherpesvirus 5 [18] = assay: Antiviral activity against Human cytomegalovirus T3240 expressing UL97 kinase N510S mutant gene infected in human foreskin fibroblast measured 6 days post infection by SEAP reporter gene assay; assay type: functional, organism-based; conditions: Human betaherpesvirus 5, T3240, 144 h; procedure, shortened: as §1
Human betaherpesvirus 5 [19] = assay: Antiviral activity against Human cytomegalovirus T3215 expressing UL97 kinase A478V mutant gene infected in human foreskin fibroblast measured 6 days post infection by SEAP reporter gene assay; conditions: Human betaherpesvirus 5, T3215, 144 h
Human betaherpesvirus 5 [20] = assay: Antiviral activity against Human cytomegalovirus T3242 expressing UL97 kinase A478V mutant gene infected in human foreskin fibroblast measured 6 days post infection by SEAP reporter gene assay; conditions: Human betaherpesvirus 5, T3242, 144 h
Human betaherpesvirus 5 [21] = assay: Antiviral activity against Human cytomegalovirus T3136 expressing UL97 kinase H469Y mutant gene infected in human foreskin fibroblast measured 6 days post infection by SEAP reporter gene assay; assay type: functional, organism-based; conditions: Human betaherpesvirus 5, T3136, 144 h; procedure, shortened: as §1
Human betaherpesvirus 5 [22] = assay: Antiviral activity against Human cytomegalovirus T2924 expressing UL97 kinase H469Y mutant gene infected in human foreskin fibroblast measured 6 days post infection by SEAP reporter gene assay; assay type: functional, organism-based; conditions: Human betaherpesvirus 5, T2924, 144 h; procedure, shortened: as §2
Human betaherpesvirus 5 [23] = assay: Antiviral activity against Human cytomegalovirus T3257 expressing UL97 kinase V466M mutant gene infected in human foreskin fibroblast measured 6 days post infection by SEAP reporter gene assay; conditions: Human betaherpesvirus 5, T3257, 144 h
Human betaherpesvirus 5 [24] = assay: Antiviral activity against Human cytomegalovirus T2259 expressing UL97 kinase M460V mutant gene infected in human foreskin fibroblast measured 6 days post infection by SEAP reporter gene assay; assay type: functional, organism-based; conditions: Human betaherpesvirus 5, T2259, 144 h; procedure, shortened: as §2
Human betaherpesvirus 5 [25] = assay: Antiviral activity against Human cytomegalovirus T3346 expressing UL97 kinase M460T mutant gene infected in human foreskin fibroblast measured 6 days post infection by SEAP reporter gene assay; assay type: functional, organism-based; conditions: Human betaherpesvirus 5, T3346, 144 h; procedure, shortened: as §2
Human betaherpesvirus 5 [26] = assay: Antiviral activity against Human cytomegalovirus T3184 expressing UL97 kinase L405P mutant gene infected in human foreskin fibroblast measured 6 days post infection by SEAP reporter gene assay; conditions: Human betaherpesvirus 5, T3184, 144 h
Human betaherpesvirus 5 [27] = assay: Antiviral activity against Human cytomegalovirus T2789 expressing UL97 kinase L405P mutant gene infected in human foreskin fibroblast measured 6 days post infection by SEAP reporter gene assay; conditions: Human betaherpesvirus 5, T2789, 144 h
Human betaherpesvirus 5 [28] = assay: Antiviral activity against Human cytomegalovirus T3326 harboring Frt motif upstream of UL97 kinase N68D L126Q I244V mutant gene infected in human foreskin fibroblast measured 6 days post infection by SEAP reporter gene assay; conditions: Human betaherpesvirus 5, T3326, 144 h
Human betaherpesvirus 5 [29] = assay: Antiviral activity against Human cytomegalovirus T3261 harboring Frt motif upstream of UL97 kinase infected in human foreskin fibroblast measured 6 days post infection by SEAP reporter gene assay; conditions: Human betaherpesvirus 5, T3261, 144 h
Human betaherpesvirus 5 [30] = assay: Antiviral activity against Human cytomegalovirus T3185 harboring Frt motif upstream of UL97 gene and expressing UL97 kinase H587Y mutant gene infected in human foreskin fibroblast measured 6 days post infection by SEAP reporter gene assay; conditions: Human betaherpesvirus 5, T3185, 144 h
Human betaherpesvirus 5 [31] = assay: Antiviral activity against Human cytomegalovirus T3135 expressing UL97 kinase H587Y mutant gene infected in human foreskin fibroblast measured 6 days post infection by SEAP reporter gene assay; conditions: Human betaherpesvirus 5, T3135, 144 h
Human betaherpesvirus 5 [32] = assay: Antiviral activity against Human cytomegalovirus T3099 expressing UL97 kinase H587Y mutant gene infected in human foreskin fibroblast measured 6 days post infection by SEAP reporter gene assay; conditions: Human betaherpesvirus 5, T3099, 144 h
Human betaherpesvirus 5 [33] = assay: Antiviral activity against Human cytomegalovirus T2233 expressing UL97 kinase H587Y mutant gene infected in human foreskin fibroblast measured 6 days post infection by SEAP reporter gene assay; conditions: Human betaherpesvirus 5, T2233, 144 h
Human betaherpesvirus 5 [34] = assay: Antiviral activity against Human cytomegalovirus T2211 expressing UL97 kinase H587Y mutant gene infected in human foreskin fibroblast measured 6 days post infection by SEAP reporter gene assay; conditions: Human betaherpesvirus 5, T2211, 144 h

Work on `Nc1nc2c(ncn2COC(CO)CO)c(=O)[nH]1` [GANCICLOVIR] yielded an EC50 (Human betaherpesvirus 5 [1]) of 1.26 µM, an EC50 (Human betaherpesvirus 5 [2]) of 1.06 µM and an EC50 (Human betaherpesvirus 5 [3]) of 1.22 µM. For the same compound, the EC50 (Human betaherpesvirus 5 [4]) was 1.13 µM, the EC50 (Human betaherpesvirus 5 [5]) was 7.81 µM and the EC50 (Human betaherpesvirus 5 [6]) was 1.85 µM. For the same compound, the EC50 (Human betaherpesvirus 5 [7]) was 8.18 µM, the EC50 (Human betaherpesvirus 5 [8]) was 1.5 µM and the EC50 (Human betaherpesvirus 5 [9]) was 0.94 µM. It also gave an EC50 (Human betaherpesvirus 5 [10]) of 1.23 µM, an EC50 (Human betaherpesvirus 5 [11]) of 8.48 µM and an EC50 (Human betaherpesvirus 5 [12]) of 9.24 µM. The EC50 (Human betaherpesvirus 5 [13]) was 2.98 µM, the EC50 (Human betaherpesvirus 5 [14]) was 3 µM and the EC50 (Human betaherpesvirus 5 [15]) was 3.36 µM. For the same compound, the EC50 (Human betaherpesvirus 5 [16]) was 0.99 µM, the EC50 (Human betaherpesvirus 5 [17]) was 1.23 µM and the EC50 (Human betaherpesvirus 5 [18]) was 1.14 µM. The EC50 (Human betaherpesvirus 5 [19]) was 0.95 µM, the EC50 (Human betaherpesvirus 5 [20]) was 0.77 µM and the EC50 (Human betaherpesvirus 5 [21]) was 1.05 µM. The EC50 (Human betaherpesvirus 5 [22]) was 1.33 µM, the EC50 (Human betaherpesvirus 5 [23]) was 1.24 µM and the EC50 (Human betaherpesvirus 5 [24]) was 8.52 µM. For the same compound, the EC50 (Human betaherpesvirus 5 [25]) was 9.24 µM, the EC50 (Human betaherpesvirus 5 [26]) was 2.76 µM and the EC50 (Human betaherpesvirus 5 [27]) was 3.02 µM. It also gave an EC50 (Human betaherpesvirus 5 [28]) of 1.09 µM, an EC50 (Human betaherpesvirus 5 [29]) of 0.99 µM and an EC50 (Human betaherpesvirus 5 [30]) of 0.96 µM. The EC50 (Human betaherpesvirus 5 [31]) was 1 µM, the EC50 (Human betaherpesvirus 5 [32]) was 1.02 µM and the EC50 (Human betaherpesvirus 5 [33]) was 1.11 µM. For the same compound, the EC50 (Human betaherpesvirus 5 [34]) was 1.1 µM.
